Bioassay records from PubChem.
Lung fibro prol – antiproliferative effect on LL 47 fibroblasts – human, LL 47 cells, CellTiter-Glo luminescence, primary screen | LL 47 human lung fibroblast viability, ATP luminescence; stronger effect = lower value | viability, % at 10 µM | 1.1% of 85,000 active | AID 719, 2007;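 active = viability at or below 50% in the single dose screen; inactive = viability above 50%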;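 also: compound exposure lasted 72 h before the ATP readout; 100% = median luminescence of untreated cell-only wells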
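Test system: LL 47 human lung fibroblasts / Incubation: 72 h compound exposure at 37 °C after overnight plating / Technique: luminescent ATP detection, CellTiter-Glo / Compound dosing: 0.1% DMSO in all compound wells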
HCT116 bCat-KO – primary screen for growth suppressors in beta-catenin knockout HCT116 cells (colon tumor, human) | viability, % at 10 µM | 1.5% of 140,000 active | AID 818, 2007 | HCT116 beta-catenin knockout viability, CellTiter-Glo, 60 h; stronger effect = lower value;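 active = viability at or under a set limit, the compound median less 4 SD, cut at about 6% in these data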;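 also: 0% = Hyamine 1622 control at 20 µM and 100% = untreated cell control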
HUVEC prolif 384 – inhibitors of HUVEC proliferation, primary screen, cell-based, 384-well; CellTiter-Glo luminescence, 72 h; stronger effect = lower value; viability, % at 10 µM (by protocol); 1.1% of 86,000 active; AID 648, 2007;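 active = viability at or below 30%; inactive = viability above 30%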;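 also: 100% = median luminescence of DMSO-only cell control wells on each plate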
H69AR growth 86K – proliferation blockers of H69AR lung cancer cells, primary screen, cell-based, human, 86K library | H69AR lung tumor viability, ATP luminescence, 72 h; stronger effect = lower value | viability, % at 10 µM | 6% of 85,000 active | AID 598, 2007;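 active = viability at or below 40%; inactive = viability above 40%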;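 also: multidrug resistant small cell line overexpressing MRP-1 efflux transporter; 100% = mean luminescence of untreated control wells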
HCT116 PTEN-null – growth suppression of PTEN-null HCT116, primary screen, cell-based, CellTiter-Glo; 1.2% of 140,000 active; HCT116 PTEN-null viability, 60 h; stronger effect = lower value; viability, % at 10 µM;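 active = viability at or below a set limit, 4 SD under the median of all tested compounds, cut at about 3.7% in these data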;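 also: PTEN knockout HCT116 line with beta catenin targeted HCT116 as companion control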
Numbers without * were called inactive; x = not tested or not shown. This excerpt belongs to a sample that is enriched for hits.

SMILES	Lung fibro prol	HCT116 bCat-KO	HUVEC prolif 384	H69AR growth 86K	HCT116 PTEN-null
N#CC1=C(N)Oc2cc(N)ccc2C1c1cccnc1 (stereo not drawn)	x	57.2	x	x	59.1
COCCCn1c(SCC(=O)Nc2ccc(C(=O)OC)cc2)nc2ccccc2c1=O	102.1	86.6	109.0	91.8	92.2
Cc1[nH]c2ccccc2c1CN1CCc2ccccc2C1	62.9	2.2*	79.5	35.3*	2.7*
O=C(c1cc(Cl)ccc1[N+](=O)[O-])N1CCc2ccccc2C1	x	92.1	x	x	103.7
Cc1ccc(NC2=Nc3ccccc3N3C2=Nc2c(c(C)nn2-c2ccccc2)C3c2ccc(O)c(O)c2)cc1 (stereo not drawn)	36.8*	1.2*	15.4*	16.1*	1.1*
CCOC(=O)CN1C(=O)C(O)(CC(=O)c2ccco2)c2ccccc21 (stereo not drawn)	100.5	78.7	107.5	25.7*	71.7
CCCCc1cc(=O)oc2cc(C)cc(O)c12	55.9	5.1*	48.1	10.1*	16.6
Cc1ccc(-n2[nH]c(C)c(C=Nc3ccc(S(=O)(=O)N4CCOCC4)cc3)c2=O)c(C)c1	x	95.8	x	x	92.2
O=C(COC(=O)c1nc(-c2ccccc2)n(-c2cccc(C(F)(F)F)c2)n1)NCc1cccs1	x	99.2	x	x	102.7
CCC(C)NC(=O)CCc1nc2ccccc2n1-c1ccccc1 (stereo not drawn)	x	103.1	x	x	98.9
Cc1cccc2cc(CN(CC3CCCO3)S(=O)(=O)c3ccccc3)c3nnnn3c12 (stereo not drawn)	86.4	x	94.7	100.1	x
CCOC(=O)c1c2ccc(OCC(=O)N/N=C/c3ccc(C)cc3)cc2n2ccccc12	x	1.5*	x	x	1.6*
CCC(C)(C(=O)NC1CCCCC1)N(Cc1cccs1)C(=O)c1ccc(=O)[nH]c1 (stereo not drawn)	x	89.1	x	x	91.8
COc1ccc(-c2coc3cc4oc(=O)c5ccccc5c4cc23)cc1F	x	4.5*	x	x	6.4
Cc1ccc(N(C)S(=O)(=O)c2cccc(C(=O)Oc3ccc4c(C)cc(=O)oc4c3)c2)cc1	x	100.3	x	x	95.6
COc1ccc(NC(=O)C(Sc2nnc(-c3ccncc3)n2-c2ccccc2C)c2ccccc2)cc1Cl (stereo not drawn)	x	60.9	x	x	61.0
CCOC(=O)c1nnc(-c2ccccc2)nc1NCc1ccc(Cl)cc1	x	90.1	x	x	93.7
c1ccc2c(c1)OCCOCCOc1ccccc1OCCOCCO2	x	65.8	x	x	55.1
N#Cc1nc(COc2ccc(-c3ccccc3)cc2)oc1NCCCN1CCOCC1	103.0	25.2	6.3*	48.7	33.4
Cc1ccc(C(=O)n2c(-c3ccccc3)cnc2SCC(=O)Nc2ccc(C)cc2C)cc1	x	79.6	x	x	83.0
COc1cccc(Cn2c(-c3nonc3N)nc3ccccc32)c1	51.0	26.7	65.2	24.4*	28.2
Cc1cc(S(=O)(=O)Nc2cccnc2)c(C)s1	103.2	92.2	89.9	105.6	94.2
Cc1sc2cc3c(c(C(=O)c4ccccc4)[n+]2c1C)-c1cccc2cccc-3c12	x	2.2*	x	x	2.1*
CCCS(=O)(=O)c1c(S(=O)(=O)CCC)c2c(C)cccn2c1C(=O)OC	95.7	89.8	90.4	51.7	87.2
O=C(c1ccc(Cl)cc1)C1CCN(C(=O)C2CC2)CC1	111.0	88.7	104.2	102.0	92.8
SMILES	Lung fibro prol	HCT116 bCat-KO	HUVEC prolif 384	H69AR growth 86K	HCT116 PTEN-null
Cc1csc(SCC(=O)NCCc2ccc(Cl)cc2Cl)n1	x	95.5	x	x	90.7
O=C(CC(Nc1ccc(F)cc1)c1ccccc1)c1ccccc1 (stereo not drawn)	x	7.8	x	x	3.4*
CC1=NOC(=O)/C1=C\c1ccc(-c2cc(Cl)ccc2Cl)o1	6.3*	3.0*	8.2*	2.0*	2.5*
Cc1cc(C(=O)Nc2sc3c(c2C#N)CCC3)no1	99.1	59.8	67.5	21.8*	54.2
O=C(c1cn(-c2ccccc2)nc1-c1cccs1)N1CCOCC1	96.2	81.4	92.5	96.8	81.8
CCCC12CN3CCN(CC(C3)/C1=N\NC(=O)c1ccc(C(C)(C)C)cc1)C2	x	94.5	x	x	87.3
C=CCn1c(SCC(O)Cn2c3ccccc3c3ccccc32)nnc1-c1ccco1 (stereo not drawn)	87.3	85.8	62.3	26.4*	78.5
Cc1cc(N2CCC(C)CC2)nc(NCc2ccccc2)n1	x	2.8*	x	x	4.0
CC(=O)Nc1ccc(NCN2C(=O)[C@@H]3[C@H]4CC[C@H](C4)[C@@H]3C2=O)cc1	x	99.8	x	x	95.7
